From ChEMBL document CHEMBL1144864, “Exploration of the bicyclo[3.3.1]nonane system as a template for the development of new ligands for the estrogen receptor” (Bioorg Med Chem Lett, 2003)

How the values were obtained:
[1] = molecular target: T1, Estrogen receptor (Homo sapiens) (UniProt P03372); assay: Affinity for estrogen receptor alpha (ER-alpha) relative to estradiol
T1 sequence (whole entry): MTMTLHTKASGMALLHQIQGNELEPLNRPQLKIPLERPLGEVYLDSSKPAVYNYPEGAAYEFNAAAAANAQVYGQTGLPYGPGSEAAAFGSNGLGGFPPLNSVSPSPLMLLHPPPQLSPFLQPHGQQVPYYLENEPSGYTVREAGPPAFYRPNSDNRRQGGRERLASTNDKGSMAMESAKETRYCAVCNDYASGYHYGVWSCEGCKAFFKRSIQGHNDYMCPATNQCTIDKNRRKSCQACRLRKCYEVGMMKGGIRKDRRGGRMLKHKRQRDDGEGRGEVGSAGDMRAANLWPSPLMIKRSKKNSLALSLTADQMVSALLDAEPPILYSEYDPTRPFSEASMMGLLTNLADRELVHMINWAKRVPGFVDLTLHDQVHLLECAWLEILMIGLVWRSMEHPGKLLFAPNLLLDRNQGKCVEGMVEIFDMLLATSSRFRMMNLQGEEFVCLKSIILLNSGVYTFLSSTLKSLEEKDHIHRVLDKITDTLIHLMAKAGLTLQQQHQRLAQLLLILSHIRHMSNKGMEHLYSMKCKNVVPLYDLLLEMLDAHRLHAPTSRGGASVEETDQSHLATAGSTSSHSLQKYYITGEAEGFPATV
Procedure, shortened: (§1)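 Competitive radiometric binding assay against ER alpha or ER beta. Values are reported as relative binding affinity (RBA), expressed as a percentage of the affinity of estradiol.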

[2] = molecular target: Estrogen receptor (Homo sapiens) (UniProt Q92731+P03372); assay: Relative affinity for alpha and beta estrogen receptors; format: protein assay
Chain of Estrogen receptor (Homo sapiens) (UniProt Q92731+P03372) (Q92731 whole entry, looked up, one chain of several): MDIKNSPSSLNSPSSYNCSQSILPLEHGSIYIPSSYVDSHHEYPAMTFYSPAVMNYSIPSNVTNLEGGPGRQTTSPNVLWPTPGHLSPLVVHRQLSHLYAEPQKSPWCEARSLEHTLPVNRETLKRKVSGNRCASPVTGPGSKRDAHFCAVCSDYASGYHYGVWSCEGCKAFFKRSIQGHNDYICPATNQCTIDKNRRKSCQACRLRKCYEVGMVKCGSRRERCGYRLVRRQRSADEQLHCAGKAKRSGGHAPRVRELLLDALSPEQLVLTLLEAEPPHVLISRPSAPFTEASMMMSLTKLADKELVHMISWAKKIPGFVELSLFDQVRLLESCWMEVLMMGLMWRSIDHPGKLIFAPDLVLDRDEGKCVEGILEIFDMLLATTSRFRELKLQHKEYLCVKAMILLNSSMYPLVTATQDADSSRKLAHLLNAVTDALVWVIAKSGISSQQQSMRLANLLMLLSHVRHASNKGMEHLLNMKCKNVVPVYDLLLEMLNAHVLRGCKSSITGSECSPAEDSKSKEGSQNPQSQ

[3] = molecular target: Estrogen receptor beta (Homo sapiens) (UniProt Q92731); assay: Affinity for estrogen receptor beta (ER-beta) relative to estradiol; procedure, shortened: as §1
Chain of Estrogen receptor beta (Homo sapiens) (Q92731 whole entry): as the sequence (Q92731 whole entry, looked up, one chain of several) above

[4] = molecular target: T1, Estrogen receptor (Homo sapiens); assay: Binding affinity for Estrogen receptor alpha relative to estradiol; procedure, shortened: as §1
[5] = molecular target: Estrogen receptor beta (Homo sapiens) (UniProt Q92731); assay: Binding affinity for Estrogen receptor beta relative to estradiol; procedure, shortened: as §1

Structure (SMILES)	relative binding affinity (RBA) [1]	Ratio [2]	relative binding affinity (RBA) [3]	relative binding affinity (RBA) [4]	relative binding affinity (RBA) [5]
Oc1ccc(C2(c3ccc(O)cc3)C3CCCC2CCC3)cc1	0.31	0.8	0.25		
Oc1ccc(C2CCC3CC2CCC3c2ccc(O)cc2)cc1 (stereo not drawn)	0.44	6.6	2.9		
CC(=O)Oc1ccc(C(=C2CCCCC2)c2ccc(OC(C)=O)cc2)cc1				68	334
CC1(c2ccc(O)cc2)C2CCCC1CCC2 (stereo not drawn)	0.32	28	8.9		
Oc1ccc(C2C3CCCC2CCC3)cc1 (stereo not drawn)	0.13	10	1.33		
CC(=C1C2CCCC1CCC2)c1ccc(O)cc1	1.71	2.7	4.58		

Now from value to molecule:

relative binding affinity (RBA) [1]	Ratio [2]	relative binding affinity (RBA) [3]	relative binding affinity (RBA) [4]	relative binding affinity (RBA) [5]	Structure (SMILES)
0.005	4.4	0.022			O=C1c2ccc(O)cc2C2CC1c1cc(O)ccc1C2=O
0.004	2.7	0.011			C[C@@H]1c2cc(O)ccc2C2CC1c1ccc(O)cc1[C@H]2C
0.033	2	0.072			Oc1ccc2c(c1)C1Cc3ccc(O)cc3C(C2)C1
0.22	3.5	0.77			Oc1ccc2c(c1)CC1CC2Cc2cc(O)ccc21
0.006	3.5	0.021			O=C1c2cc(O)ccc2C2CC1c1ccc(O)cc1C2=O
0.39	4.6	1.81			Oc1ccc(C2=CCC3CCCC2C3)cc1 (stereo not drawn)
0.007	3.6	0.025			C[C@@H]1c2ccc(O)cc2C2CC1c1cc(O)ccc1[C@H]2C
< 0.005		< 0.005			Oc1ccc2c(c1)CN1CN2Cc2cc(O)ccc21
513	0.59	301			Oc1ccc(C(=C2C3CCCC2CCC3)c2ccc(O)cc2)cc1
